Only some compounds are listed: those with a hit (about 2.1% of all), similar ones and a draw of the others.
B2AR ag – beta2AR agonists driving receptor internalization, primary screen, cell-based, FAP fluorogen, flow cytometry; Beta-2 adrenergic receptor (Homo sapiens), P07550; Am2.2-beta2AR cells; response, % (concentration not given with the values); hit rate 0.43% among 340,000; AID 504454, 2011;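 active = response above a set limit, near 3 SD of response in nonfluorescent compounds, cut at about 42% in these data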
Target sequence (P07550 whole entry, looked up): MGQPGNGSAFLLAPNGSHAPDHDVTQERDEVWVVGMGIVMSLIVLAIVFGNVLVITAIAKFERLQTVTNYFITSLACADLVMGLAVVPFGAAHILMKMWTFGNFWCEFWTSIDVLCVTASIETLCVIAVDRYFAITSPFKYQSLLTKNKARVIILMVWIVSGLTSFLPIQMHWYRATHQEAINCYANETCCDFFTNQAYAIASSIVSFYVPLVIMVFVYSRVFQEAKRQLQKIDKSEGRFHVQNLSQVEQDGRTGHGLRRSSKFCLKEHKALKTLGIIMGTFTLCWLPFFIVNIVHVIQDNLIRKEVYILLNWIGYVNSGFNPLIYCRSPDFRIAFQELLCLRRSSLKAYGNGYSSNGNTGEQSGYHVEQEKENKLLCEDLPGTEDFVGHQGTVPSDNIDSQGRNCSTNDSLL
H9c2 protect – cardioprotection against H2O2-induced cell death, primary screen, uHTS, H9c2 cells, ATPLite luminescence; H9c2 cardiomyocytes, H2O2 injury protection, 2 h; protection from H2O2 cell death, % at 20 µM; hit rate 0.63% among 360,000;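 active = compounds giving at least 50% protection of heart cells from peroxide-induced death in the single-dose screen, raw or plate-pattern-corrected value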;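 also: 0% = DMSO wells with peroxide and 100% = DMSO wells without peroxide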
UCH37 inh – inhibitors of human UCH37 deubiquitinase, primary screen, biochemical, Ub-AMC cleavage, fluorescence. Ubiquitin carboxyl-terminal hydrolase isozyme L5 (Homo sapiens), Q9Y5K5. purified proteasome/UCH37. inhibition, % (no concentration beside the values). hit rate 0.33% among 330,000. AID 588478, 2011;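 active = mean inhibition over replicate wells above about 20%, limit read from the data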;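 also: 0% = compound-free wells with enzyme and 100% = wells lacking proteasome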
Target sequence (Q9Y5K5 whole entry, looked up): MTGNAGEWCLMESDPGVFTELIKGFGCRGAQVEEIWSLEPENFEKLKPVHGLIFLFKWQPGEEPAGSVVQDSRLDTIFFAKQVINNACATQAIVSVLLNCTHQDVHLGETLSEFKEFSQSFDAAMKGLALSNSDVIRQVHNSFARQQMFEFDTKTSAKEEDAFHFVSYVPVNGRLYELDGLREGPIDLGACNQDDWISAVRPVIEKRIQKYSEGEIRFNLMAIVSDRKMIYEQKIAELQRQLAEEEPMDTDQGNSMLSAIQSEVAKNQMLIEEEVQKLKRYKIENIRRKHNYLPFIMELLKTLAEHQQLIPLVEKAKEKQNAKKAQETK
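Reagent: Ub-AMC substrate; assay system: Proteasome-associated human UCH37 deubiquitinase; controls: no-proteasome and no-compound wells; read-out: % inhibition of Ub-AMC cleavage fluorescence; timing: 30 min preincubation with enzyme, 25 min cleavage at room temperature; signal: AMC fluorescence from Ub-AMC cleavage, excitation 355 nm, emission 460 nm; buffer or medium: Tris-HCl pH 7.4 plus ovalbumin, ATP-MgCl2, DTT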
aDG glyco up – activators of alpha-DG glycosylation, primary screen, uHTS, Pro5-aDG cells, AlphaScreen | activation, % at 10 µM | hit rate 0.22% among 360,000 | alpha-DG glycosylation AlphaScreen (IIH6); 0% Pro5, 100% B10-LARGE cell signal;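 active = activation of at least 8% versus controls, or a plate z-score of at least 8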;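 also: Pro5 are CHO cells carrying HIG-tagged alpha-DG that lacks glycosylation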
PfG6PD inh – PfG6PD enzyme inhibitors, primary screen, biochemical, fluorescence intensity, uHTS. PfGluPho enzyme, NADPH resazurin-diaphorase fluorescence. hit rate 0.78% among 350,000. inhibition, % at 20 µM. glucose-6-phosphate dehydrogenase-6-phosphogluconolactonase (Plasmodium falciparum 3D7);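 active = inhibition reaching at least a set limit at 20 µM in the primary screen, cut at about 59% in these data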;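 also: 0% = DMSO wells with substrate and 100% = DMSO wells lacking glucose-6-phosphate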
HKDC1 inhibitor – HKDC1 hexokinase inhibitors, primary screen, biochemical, fluorescence, uHTS. inhibition, % at 20 µM. hit rate 0.16% among 340,000. Q2TB90. AID 493160, 2011. recombinant HKDC1, G6PDH/diaphorase resazurin coupled fluorescence;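 active = inhibition above about 35% when tested at 20 µM, limit read from the data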;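 also: plate controls were DMSO wells with enzyme for no effect and DMSO wells lacking enzyme for full effect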
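Assay system: in-house recombinant HK5 (HKDC1) enzyme. Input: HKDC1 at 5 µg/mL. Medium: Tris pH 8.0 buffer with MgCl2, Tween-20, BSA, BME. Dosing: single 20 µM dose. Schedule: 90 min reaction incubation at room temperature, dark. Signal: resazurin-to-resorufin fluorescence via G6PDH and diaphorase coupling, 525/613 nm. Controls: DMSO-enzyme wells negative, buffer-substituted wells positive.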
HKDC1 act conf2 – HKDC1 hexokinase activators, confirmation, biochemical, single concentration; shares compounds with HKDC1 inhibitor; recombinant HKDC1, G6PDH/diaphorase resazurin fluorescence; active compounds read low; inhibition, % at 20 µM; hit rate 14% among 740; AID 504708, 2011;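 active = inhibition at or below a set negative limit, negative inhibition meaning the enzyme was activated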
Active calls of the source: *; i = inactive; x = not tested or not shown.

SMILES | B2AR ag | H9c2 protect | UCH37 inh | aDG glyco up | PfG6PD inh | HKDC1 inhibitor | HKDC1 act conf2
CCOC(=O)c1c(C)[nH]c(C2=NNC(=Nc3ccccc3OC)SC2)c1C | 6 | 3 | 5 | 0 | 5 | -165 | -86*
Cc1nn(-c2ccccc2)c2c1C(=NO)CC(C)(C)C2 | x | x | 1 | x | x | x | x
CC(=O)Oc1cccc2c1C(=O)C1CC=CC(OC(C)=O)C1C2=O (stereo not given) | -9 | -1 | x | 1 | -373 | -45 | -66*
Cc1nn(-c2ccccc2)c(N2CCCC2)c1C=NNC(=O)c1cc(-c2cccnc2)nc2ccccc12 | x | x | 6 | x | x | x | x
O=C(/C=C/c1ccc2c(c1)OCO2)NCCSCc1ccc(Cl)cc1 | -2 | -9 | x | 0 | -14 | -6 | x
Cc1ccc(C)c(S(=O)(=O)Nc2ccc(O)cc2)c1 | 2 | -3 | 0 | 0 | 9 | 3 | x
COC(=O)COc1ccc(S(=O)(=O)N2CCCCCC2)cc1C | 15 | -5 | 5 | 0 | 7 | -5 | x
Cc1cc(=O)[nH]c(NN=Cc2ccccn2)n1 | x | x | 4 | x | x | x | x
CC(=O)Oc1ccccc1N(C(C)=O)S(=O)(=O)c1ccc(C)cc1 | -35 | 9 | 1 | 0 | 5 | -6 | x
O=[N+]([O-])c1ccc(-c2csc(N/N=C/c3cccnc3)n2)cc1 | -4 | -1 | x | 0 | 24 | 36* | -25
COc1ccccc1NC(=S)NCc1ccc2c(c1)cc(C)n2C | 1 | -2 | 3 | -1 | -3 | -5 | x
O=C(Nc1ccc(Oc2cccnc2)cc1)c1ccc([N+](=O)[O-])cc1 | -2 | -3 | 4 | 0 | 13 | 1 | x
CCOc1ccc(-n2c(C)cc(C(=O)CCl)c2C)cc1 | 46* | -12 | 3 | 0 | 8 | 35 | 28
CC(=O)N(/N=C1\Sc2ccccc2C1=O)c1ccc(C)cc1C | -48 | -33 | x | 0 | 18 | -1 | x
NC(=NOC(=O)Cc1ccccc1[N+](=O)[O-])c1ccncc1 | x | x | -1 | x | x | x | x
CC(=O)NC1C(=O)N(CCN2CCOCC2)c2ccc(Cl)cc21 (stereo not given) | -6 | -3 | x | 0 | 12 | 82* | 61
CC(C)CN(CC(C)C)c1ccc(C=Nn2cnnc2)cc1[N+](=O)[O-] | x | x | 10 | x | x | x | x
COC(=O)CCC(=O)OC1(C)C(=O)C2=COC(c3ccc(OC)cc3)=CC2=C(Br)C1=O (stereo not given) | x | x | 3 | x | 8 | 37* | 0
COc1ccc(NC(=O)CSc2ccc(-c3cccnc3)nn2)c(OC)c1 | -9 | 6 | 1 | 0 | 37 | 32 | 39
O=C(Nc1scc(-c2ccccc2)c1C(=O)O)c1ccccc1Cl | 7 | -4 | 0 | 0 | 36 | 7 | x
Cc1ccc(C(=O)/C=C/N(C)C)o1 | 3 | 8 | 18 | 0 | 0 | -6 | x
CCc1nn2c(=O)cc(COc3ccc(/C=C4\C(=N)N5N=C(C)SC5=NC4=O)cc3)nc2s1 | -4 | 2 | 6 | 0 | -24 | 58* | -27
CC(=NNC(=S)NC1CCCCC1)c1ccc(C)o1 | x | x | 4 | x | x | x | x
O=c1cc(-c2ccc(O)c(O)c2)oc2c1ccc1ccccc12 | 5 | 49 | 8 | 0 | -14 | 8 | x
Cc1cc(NN=Cc2ccncc2)c([N+](=O)[O-])cc1[N+](=O)[O-] | x | x | 8 | x | x | x | x
SMILES | B2AR ag | H9c2 protect | UCH37 inh | aDG glyco up | PfG6PD inh | HKDC1 inhibitor | HKDC1 act conf2
Cc1cc(NC(=O)COC(=O)COc2ccc3c4c(c(=O)oc3c2)CCC4)no1 | 4 | 53* | -24 | 0 | -10 | 4 | x
CC1=NNC(=O)/C1=C\c1cn(-c2ccccc2)nc1-c1ccc(Cl)cc1 | 108* | -5 | 3 | 0 | -2 | 37* | 2
N#CC(C#N)=c1ccc2c(c1)N1C3=C(CCCC3)CC3CCCCC31N=2 (stereo not given) | 6 | 28 | 3 | -1 | 46 | 39* | -9
CC(=NNc1ccccn1)c1ccc(OC(F)F)cc1 | x | x | 1 | x | x | x | x
O=C(NN=Cc1cccc([N+](=O)[O-])c1)c1cc(-c2cccnc2)nc2ccccc12 | 0 | 51* | 2 | 0 | 24 | -5 | x
CC(C)(C)c1nnc(N/N=C/c2cc(Br)ccc2O)n(N)c1=O | 6 | 76* | x | 0 | -5 | -43 | -49*
Cc1cc2cc(CCNC(=O)c3ccc(S(=O)(=O)N4CCCC4)cc3)c(=O)[nH]c2cc1C | 10 | 1 | 2 | 0 | -10 | 41* | 53
ON=C1CC2(Cc3nonc31)OCCO2 | x | x | 2 | x | x | x | x
COc1ccc(-c2cc(C(F)(F)F)nc(S(C)(=O)=O)n2)cc1 | 35 | -7 | -16 | 0 | 5 | 3 | x
Cn1nccc1C(=O)N1CCN(c2cccc(Cl)c2)CC1 | 0 | 2 | 7 | 0 | 14 | 39* | -29
O=C(NCCN1CCN(c2ccccc2F)CC1)c1cccn2c(=O)c3ccccc3nc12 | 12 | 71* | -30 | 0 | 10 | 17 | x
Cc1ccc(C2=NNC(=Nc3ccc(F)cc3)SC2)cc1 | 0 | -11 | 0 | 0 | 9 | -70 | -80*
COc1ccccc1NN=Cc1c(CO)cnc(C)c1O | x | x | 0 | x | x | x | x
CCOP(=O)(c1ccc(N(C)C)cc1)C(O)c1ccc(OC)cc1 (stereo not given) | -3 | -4 | 3 | 0 | -2 | 56* | -21
CC(=O)NC1C(=O)N(CCN2CCOCC2)c2ccc(F)cc21 (stereo not given) | -3 | 5 | 9 | 0 | 8 | 79* | 61
COc1ccc(/C=C/C(=O)c2ccc([N+](=O)[O-])o2)cc1OC | x | x | 2 | x | 77* | 32 | 6
O=C1C(Cc2ccccc2)Nc2ncnc(N3CCc4ccccc4C3)c2N1Cc1ccc(Cl)cc1 (stereo not given) | 10 | 7 | x | 1 | 24 | 8 | x
Cn1c2ccccc2c(=O)c2c(=O)n(C3CCCCCC3)c(C3CCCCC3)nc21 | 5 | -16 | x | 1 | 37 | 35 | 2
c1cc(Nc2ncnc3sc4c(c23)CCC4)ccn1 | -2 | -10 | -239 | 0 | 8 | -3 | x
Cc1cc(O)c(C(=O)/C=C/c2cccc([N+](=O)[O-])c2)c(=O)o1 | 11 | -6 | x | 0 | -5 | 10 | x
S=C(NCc1ccccn1)NN=Cc1ccccn1 | -1 | 24 | x | 2 | 52 | -44 | -45*
COC(=O)c1c(NC(=O)c2cccc(N3C(=O)CCC3=O)c2)sc2c1CCN(C(C)=O)C2 | 9 | 19 | 5 | 0 | 18 | 13 | x
COC(=O)NN=Cc1cn(CCOc2cccc(OC)c2)c2ccccc12 | x | x | 5 | x | x | x | x
Nc1nonc1-n1nnc(C(=O)NN=Cc2ccccc2F)c1CN1CCc2ccccc21 | x | x | 5 | x | x | x | x

Screening data deposited in PubChem BioAssay by several laboratories.
